Holding throughout (format): functional
For assay [1], the species on record is Mus musculus. In words: Percent inhibition of [3H]colchicine binding to tubulin with molar ratio of 1:10 (inhibitor: [3H]colchicine).
Assay [2] is filed under the species Mus musculus. In words: Concentration required to effect a 50% reduction in microtubule polymerization. The note with it: read-out: I50. An outline of the steps:
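GTP was added to 1 mM final and the sample warmed to 37 °C. Turbidity was followed at 400 nm, and percent inhibition was taken from plateau absorbance versus a no-ligand control. I50 was interpolated from the inhibition–concentration plot.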

For assay [3], the species on record is Mus musculus. In words: Percent inhibition of [3H]-colchicine binding to tubulin with molar ratio of 1:1 (inhibitor: [3H]-colchicine). The gist of the method:
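5 µM ligand, 5 µM tubulin and 5 µM [3H]colchicine in PMEG buffer (PME plus 0.1 mM GTP) were incubated 1.5 h at 37 °C, then quenched on ice. Bound label was separated by centrifuged G-50 gel filtration and counted by scintillation. Percent inhibition is relative to a no-ligand control, run in quadruplicate and averaged.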

Drawing on ChEMBL document CHEMBL1126973, “Synthesis and tubulin binding of novel C-10 analogues of colchicine” (J Med Chem, 1993), this text covers Inhibition and IC50 for 19 compounds.

As a reminder, the Inhibition is the change of the read-out against control, counted positive when it falls. For the compound `CCC(C)c1ccc2c(cc1=O)[C@@H](NC(C)=O)CCc1cc(OC)c(OC)c(OC)c1-2` (some centres not stated), the Inhibition in assay [1] is recorded as 57.1%; in assay [3] it was 19.6%. For the same compound, the IC50 in assay [2] was found to be 10 µM.

Regarding `COc1cc2c(c(OC)c1OC)-c1ccc(I)c(=O)cc1[C@@H](NC(C)=O)CC2`, the values for the Inhibition in assay [1] and in assay [3] were 98.3% and 74%, respectively. The IC50 in assay [2] is 3.8 µM.

Turning to `COc1cc2c(c(OC)c1OC)-c1ccc(OC(C)C)c(=O)cc1[C@@H](NC(C)=O)CC2`, the Inhibition is 50.5% in assay [1] and 10.1% in assay [3]. In assay [2], the IC50 stood at 23 µM.

For the compound `COc1cc2c(c(OC)c1OC)-c1ccc(Br)c(=O)cc1[C@@H](NC(C)=O)CC2`, the Inhibition in assay [1] is 97.4%; in assay [3], 59.4%. The IC50 in assay [2] was 3.3 µM.

`COc1cc2c(c(OC)c1OC)-c1ccc(C(C)C)c(=O)cc1[C@@H](NC(C)=O)CC2`: the values for the Inhibition in assay [1] and in assay [3] were 90% and 44.9%, respectively. Moreover, in assay [2], the IC50 came out at 4.2 µM.

For the compound `COc1cc2c(c(OC)c1OC)-c1ccc(C(C)(C)C)c(=O)cc1[C@@H](NC(C)=O)CC2`, the Inhibition in assay [1] is given as 69.4%; in assay [3] it was 21.9%. Besides, in assay [2], the IC50 amounted to 4.2 µM.

As for `COc1cc2c(c(OC)c1OC)-c1ccc(N=[N+]=[N-])c(=O)cc1[C@@H](NC(C)=O)CC2`, the figures for the Inhibition in assay [1] and in assay [3] were 95.8% and 51.1%, respectively. Also, the IC50 in assay [2] was determined as 4.2 µM.

Consider `CCc1ccc2c(cc1=O)[C@@H](NC(C)=O)CCc1cc(OC)c(OC)c(OC)c1-2`, for which the Inhibition in assay [1] is given as 96.5%; in assay [3], 54.9%. Besides, the IC50 in assay [2] was 4.2 µM.

Turning to `CCOc1ccc2c(cc1=O)[C@@H](NC(C)=O)CCc1cc(OC)c(OC)c(OC)c1-2`, the Inhibition in assay [1] is listed as 75%; in assay [3], 24.6%. In assay [2], the IC50 worked out at 6.1 µM.

With `COc1cc2c(c(OC)c1OC)-c1ccc(-c3ccccc3)c(=O)cc1[C@@H](NC(C)=O)CC2`, the Inhibition in assay [1] came out at 25.6%; in assay [3], 10.6%. Also, in assay [2], the IC50 came to 57 µM.

Consider `COc1cc2c(c(OC)c1OC)-c1ccc(Cl)c(=O)cc1[C@@H](NC(C)=O)CC2`, for which the Inhibition in assay [1] came out at 96.2%; in assay [3], 57.2%. Besides, in assay [2], the IC50 was 3.7 µM.

`CCCCc1ccc2c(cc1=O)[C@@H](NC(C)=O)CCc1cc(OC)c(OC)c(OC)c1-2`: the results for the Inhibition in assay [1] and in assay [3] were 24.7% and 13.9%, respectively. The IC50 in assay [2] was found to be 26 µM.

As for `COc1cc2c(c(OC)c1OC)-c1ccc(C)c(=O)cc1[C@@H](NC(C)=O)CC2`, the figures for the Inhibition in assay [1] and in assay [3] were 96.7% and 56.6%, respectively. Also, in assay [2], the IC50 stood at 4.1 µM.

On to `CCCOc1ccc2c(cc1=O)[C@@H](NC(C)=O)CCc1cc(OC)c(OC)c(OC)c1-2`, for which the Inhibition in assay [1] is recorded as 54.8%; in assay [3] it was 16.6%. Also, the IC50 in assay [2] came to 11 µM.

Regarding `COc1cc2c(c(OC)c1OC)-c1ccc(CC(C)C)c(=O)cc1[C@@H](NC(C)=O)CC2`, the Inhibition in assay [1] was 36.7%; in assay [3], 13.4%. Further, the IC50 in assay [2] was 8.5 µM.

Consider `CCCc1ccc2c(cc1=O)[C@@H](NC(C)=O)CCc1cc(OC)c(OC)c(OC)c1-2`, for which the figures for the Inhibition in assay [1] and in assay [3] were 89.2% and 41.7%, respectively. Moreover, the IC50 in assay [2] worked out at 3.5 µM.

For `COc1cc2c(c(OC)c1OC)-c1ccc(F)c(=O)cc1[C@@H](NC(C)=O)CC2`, the Inhibition in assay [1] worked out at 50.2%; in assay [3], 11%. The IC50 in assay [2] turned out to be 8.2 µM.

As for `COc1cc2c(c(OC)c1OC)-c1cccc(=O)cc1[C@@H](NC(C)=O)CC2` [CHOLCHICIDE], the Inhibition in assay [1] was 53.7%; in assay [3], 13.2%. Further, the IC50 in assay [2] amounted to 7.9 µM.

Regarding `COc1cc2c(c(OC)c1OC)-c1ccc(OC)c(=O)cc1[C@@H](NC(C)=O)CC2` [COLCHICINE], the Inhibition in assay [1] amounted to 89.7%; in assay [3] it was 37.2%. In addition, the IC50 in assay [2] is 5.1 µM.
